This is an account of results in ChEMBL document CHEMBL1136055, “3-Heteroaryl-2-pyridones: benzodiazepine site ligands with functional delectivity for alpha 2/alpha 3-subtypes of human GABA(A) receptor-ion channels” (J Med Chem, 2002).

The structures appear in SMILES notation. pKi: −log10 of the molar value.

A short description of series [1]: Half life at a dose of 1.5 mg/kg. Type of series: ADME, organism-based. Also noted: dose 1.5 mg/kg. Conditions: in vivo.
Series [2] can be described thus: Maximum concentration at a dose of 1.5 mg/kg. The note with it: in vivo. More on the design: dose 1.5 mg/kg. Type of series: ADME, organism-based.
Series [3] is described as follows: Log D was evaluated. Conditions: octanol/water. Type of series: physicochemical.
For series [4], the target named is T1, GABA-A receptor; alpha-5/beta-3/gamma-2 (Homo sapiens, UniProt P18507+P28472+P31644).
T1 sequence (P18507 whole entry): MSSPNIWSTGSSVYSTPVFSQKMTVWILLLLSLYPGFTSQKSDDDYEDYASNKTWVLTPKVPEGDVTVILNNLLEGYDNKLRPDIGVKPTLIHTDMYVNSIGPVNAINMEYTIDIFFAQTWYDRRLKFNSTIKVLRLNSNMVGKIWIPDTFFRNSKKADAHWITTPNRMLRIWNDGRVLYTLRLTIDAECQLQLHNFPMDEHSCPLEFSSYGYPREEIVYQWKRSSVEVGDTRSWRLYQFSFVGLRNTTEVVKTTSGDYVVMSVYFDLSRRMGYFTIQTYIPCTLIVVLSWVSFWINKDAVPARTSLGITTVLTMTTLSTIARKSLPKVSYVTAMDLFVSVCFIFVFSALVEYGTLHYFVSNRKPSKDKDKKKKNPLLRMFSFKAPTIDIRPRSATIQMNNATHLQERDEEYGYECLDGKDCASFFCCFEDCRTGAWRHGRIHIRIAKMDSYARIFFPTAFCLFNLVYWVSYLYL
T1 sequence (P28472 whole entry): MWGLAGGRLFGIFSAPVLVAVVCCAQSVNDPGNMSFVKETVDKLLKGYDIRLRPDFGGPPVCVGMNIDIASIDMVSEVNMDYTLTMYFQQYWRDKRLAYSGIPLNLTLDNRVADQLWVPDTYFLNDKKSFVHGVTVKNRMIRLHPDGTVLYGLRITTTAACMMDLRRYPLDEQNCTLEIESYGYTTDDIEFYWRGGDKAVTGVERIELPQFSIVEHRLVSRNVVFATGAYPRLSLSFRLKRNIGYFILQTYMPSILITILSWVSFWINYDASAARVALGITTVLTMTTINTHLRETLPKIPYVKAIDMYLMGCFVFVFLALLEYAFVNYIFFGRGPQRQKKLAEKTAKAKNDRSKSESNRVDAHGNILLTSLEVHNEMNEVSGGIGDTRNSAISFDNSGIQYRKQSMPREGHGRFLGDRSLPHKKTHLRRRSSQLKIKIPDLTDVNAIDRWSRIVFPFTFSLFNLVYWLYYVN
T1 sequence (P31644 whole entry): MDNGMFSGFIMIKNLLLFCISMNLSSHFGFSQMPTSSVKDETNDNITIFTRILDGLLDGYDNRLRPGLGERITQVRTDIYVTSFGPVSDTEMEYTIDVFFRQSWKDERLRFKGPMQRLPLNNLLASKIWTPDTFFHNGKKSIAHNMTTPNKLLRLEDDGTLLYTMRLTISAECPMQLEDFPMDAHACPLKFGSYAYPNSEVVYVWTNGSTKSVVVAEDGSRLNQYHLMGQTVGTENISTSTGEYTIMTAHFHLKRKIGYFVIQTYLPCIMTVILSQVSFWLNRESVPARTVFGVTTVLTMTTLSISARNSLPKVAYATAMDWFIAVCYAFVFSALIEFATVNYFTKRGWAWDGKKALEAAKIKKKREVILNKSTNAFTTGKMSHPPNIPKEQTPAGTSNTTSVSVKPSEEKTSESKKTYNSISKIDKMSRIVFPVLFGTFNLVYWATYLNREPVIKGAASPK
The series is described as follows: Inhibition of [3H]Ro-151788 binding to human GABA A receptor (alpha-5-beta-3-gamma-2) stably expressed in L(tk-) cells. Format: cell-based. Put shortly:
(§1)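 Competition binding against [3H]Ro15-1788 on cloned human α1/α2/α3/α5 β3γ2S receptors stably expressed in L(tk-) cells. Six to eight test concentrations spaced in half-log steps. Ki given as mean (SEM), n = 3-5, reported to two significant figures.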

Series [5] can be described thus: Vdss at a dose of 1.5 mg/kg. Type of series: ADME, organism-based. Also noted: dose 1.5 mg/kg. The note with it: in vivo, read-out: Vdss.
The nature of series [6]: Oral bioavailability at a dose of 1.5 mg/kg. Type of series: ADME, organism-based. The note with it: eutheria, in vivo.
Series [7] is described as follows: Maximum time at a dose of 1.5 mg/kg. Type of series: ADME, organism-based. Also noted: dose 1.5 mg/kg. Conditions: in vivo.
Series [8] can be described thus: Clp at a dose of 1.5 mg/kg. Type of series: ADME, organism-based. Also noted: dose 1.5 mg/kg. The note with it: in vivo.
Series [9] concerns the target GABA-A receptor; alpha-2/beta-3/gamma-2 (Homo sapiens) (UniProt P18507+P28472+P47869). The series is described as follows: Modulatory effect on coapplication with GABA at human Gamma-aminobutyric acid A receptor alpha-2-beta-3-gamma-2 expressed inXenopus oocytes. The note with it: Oocyte. Type of series: cell-based. Put shortly: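 Two-electrode voltage clamp of Xenopus oocytes transiently expressing human α1, α2 or α3 β3γ2S receptors. Test compound is co-applied with GABA at its EC20 (GABA range 4-30 µM). Result is the % change in GABA current, mean (SEM), n = 3-7, at the stated test compound concentration (µM).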

Series [10] in a line: Vdss at a dose of 2.0 mg/kg. The note with it: in vivo, read-out: Vdss. Type of series: ADME, organism-based. More on the design: dose 2 mg/kg.
A short description of series [11]: Clp at a dose of 2.0 mg/kg. Also noted: dose 2 mg/kg. Format: ADME, organism-based. Conditions: in vivo.
Series [12] is described as follows: half life at a dose of 2.0 mg/kg. Type of series: ADME, organism-based. Also noted: dose 2 mg/kg. Conditions: in vivo.
For series [13], the target named is T1, GABA-A receptor; alpha-5/beta-3/gamma-2. The series is described as follows: Displacement of [3H]Ro-151788 from human GABA-A receptor alpha-5-beta-3-gamma-2 subunits expressed in L(tk-) cells. Type of series: cell-based. Put shortly: as §1
On the technique in general: Displacement assays read how much labelled ligand stays bound in the presence of the test substance.

A short description of series [14]: Partition coefficient (logD). Format: physicochemical. The note with it: octanol/water.
Series [15] can be described thus: Maximum time at a dose of 2.0 mg/kg. Format: ADME, organism-based. Also noted: dose 2 mg/kg. Conditions: in vivo.
A short description of series [16]: Maximum concentration at a dose of 2.0 mg/kg. Type of series: ADME, organism-based. More on the design: dose 2 mg/kg. The note with it: in vivo.
A short description of series [17]: Oral bioavailability at a dose of 2.0 mg/kg. Type of series: ADME, organism-based. The note with it: eutheria, in vivo.

With `COc1ccc(-c2cc(-c3nc(C)cs3)c(=O)n(C)c2-c2ccnnc2)cc1`, the half-life (in general, how long it takes for the measured level to halve) in series [1] was 66 min. The Cmax (in general, the maximum level reached in the sampled fluid or tissue) in series [2] stood at 170 ng/mL. Besides, in series [3], the logD (in general, the decadic logarithm of the distribution of all forms, ionised or not, between an organic phase and buffer at a given pH) is 2.7. Further, the pKi (as a rule, the negative decadic logarithm of the Ki, by convention in mol/L) in [4] is 6.48. For the same compound, the Vd in series [5] turned out to be 2.5 L/kg. Also, the bioavailability (usually dose-corrected exposure relative to a reference, in per cent) in [6] was 65%. Besides, the Tmax (usually the time at which the peak concentration occurs) in series [7] was found to be 30 min. Further, the Clp in [8] was determined as 35 mL/min/kg. Further, the percent modulation of GABA EC20 response in [9] was determined as 33%.

Regarding `COc1ccc(-c2cc(-c3nc(C)cs3)c(=O)n(C)c2-c2ccncc2)cc1`, in [10], the Vd was 3.3 L/kg. This compound gave a Clp in series [11] of 44 mL/min/kg. In series [12], this compound had a half-life of 102 min. In series [13], this compound showed a negative-log Ki (pKi) of 6.49. This compound also displayed a logD in series [14] of 3.6. For the same compound, the Tmax in series [15] came to 18 min. For the same compound, the Cmax in [16] came to 83 ng/mL. Moreover, in series [9], the percent modulation of GABA EC20 response amounted to 80%. Besides, the bioavailability in series [17] is 25%.
